The RNAGym collection of RNA variant scans (doi:10.1126/science.aae0568)
Fewer inactive variants are shown than the library holds.

B1: tRNA (parent)
chain: GUUCCGUUGGCGUAAUGGUAACGCGUCUCCCUCCUAAGGAGAAGACUGCGGGUUCGAGUCCCGUACGGAACG

Variants of: B1
Test: yeast fitness relative to wild type (ratio to wild type); higher = fitter; tRNA-Arg(CCU), competitive growth, 37 C, YPD
Outline: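 Variants of the tRNA-Arg(CCU) gene were chemically synthesised with a 3% per-site mutation rate across 69 sites and placed at the native genomic locus in Saccharomyces cerevisiae. Six parallel replicates of the pooled strains were competed in YPD at 37°C for 24 hours, and gene amplicons from the start and end populations were read by 100-nucleotide paired-end sequencing. Darwinian fitness relative to wild type was derived from changes in genotype frequencies. Genotypes required ≥ 100 starting reads, and estimates < 0.5 were set to 0.5.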

Point of comparison: U13C U16G C49G, yeast fitness 0.617. Against it:
- U13G A42U C55U C62G A70C — lower, 0.525
- U13G A42C — higher, 1
- U13A G41C G52A — lower, ≤ 0.5
- U13C A20C — higher, 0.903
- U13A C27U G50U — higher, 0.674
- U13A G17A G51A C62U G67C — lower, ≤ 0.5
- U13A U19A A42U G51C — lower, ≤ 0.5
- U13C A65G A70C — higher, 0.744
- U13A G25C A45G — lower, 0.535
- U13G C30U C55A — lower, ≤ 0.5
- U13C A14U C61A — lower, ≤ 0.5
- U13G U19A C27G — higher, 0.626
- U13G G17C C31U — lower, ≤ 0.5
- U13C C49G C61G — lower, ≤ 0.5
- U13A C29G C30G C49A G56C C61U — higher, 0.635
- U13G U19C C61U — lower, ≤ 0.5
- U13A U28C — higher, 0.992
- U13A C24U C49G — lower, ≤ 0.5
- U13A C29G A43G — lower, ≤ 0.5
- U13C C31U G44C — higher, 0.844
- U13C G23C C30G A65C — lower, ≤ 0.5
- U13C A43U A70G — higher, 0.966
- A14C A20G A45C A57C — lower, ≤ 0.5
- U13C U32C A40G — lower, ≤ 0.5
- U13C U47C U64G G68C — lower, ≤ 0.5
- U13A U32C G63A — lower, 0.572
- U13A C46U — higher, 0.875
- U13G U26C C49G — lower, ≤ 0.5
- U13C C22U C30U — lower, ≤ 0.5
- A14C A15U C30U C34G A43G G48C C49U C61U — lower, ≤ 0.5
- U13C G44C G58C — higher, 0.661
- U13G A14U U16A G17U — lower, ≤ 0.5
- U13G U32A C33A — lower, ≤ 0.5
- U13G C61A C66A — lower, ≤ 0.5
- U13C A42U U54C A65C — lower, ≤ 0.5
- U13A C55A C60G C62G — lower, ≤ 0.5
- U13A U59A — higher, 0.827
- U13C C22U A45C G48C — lower, ≤ 0.5
- U13C A57G — higher, 0.919
- U13A C55U A65C — lower, 0.596
- U13G C33U G41C — lower, 0.581
- U13A U28C U32A — higher, 0.698
- U13C A15G C29A — lower, 0.508
- U13G C61A G67A — lower, ≤ 0.5
- U13A C27U C61A — higher, 0.619
- U13C A43U C46G — lower, ≤ 0.5
- U13A C27G A45G U64A — higher, 0.62
- U13C G48C C49U — higher, 0.772
- U13C C30A C31A — lower, 0.532
- A14C A15U C27U U32C U35G A70U — lower, ≤ 0.5
- U13C — higher, 1.01
- U13G — higher, 1.03
- U13C G25C C27G — lower, 0.539
- U13G C22U G63A — higher, 0.707
- U13A C34A A37G — lower, ≤ 0.5
- U13G C22U C30A — lower, 0.598
- U13C A14G C24A U32G A37C U64A — higher, 0.646
- U13C U35A A70G — lower, ≤ 0.5
- U13G A42C U47A G67C — lower, ≤ 0.5
- U13G C29U C33U G63A — lower, ≤ 0.5
- U13C C31A C49G C61G — lower, ≤ 0.5
- U13C C33G A40G U59A — lower, ≤ 0.5
- A14C — higher, 0.868
- U13A C33U — higher, 0.754
- U13C C33U A45G G50A C66A A70U — lower, ≤ 0.5
- U13A G52A — higher, 0.643
- U13C A43G U53A — lower, ≤ 0.5
- U13A C29U A43G U54A U59C C61A — lower, ≤ 0.5
- U13C C22U A45U — higher, 0.713
- U13G U26A A45C A69C — lower, 0.577
- U13G U16C G63C — lower, ≤ 0.5
- U13C C29G A36G G41A — lower, ≤ 0.5
- U13A G51A G56A — higher, 0.628
- U13C A43G G50C G67A — lower, ≤ 0.5
- U13C A21C C31U — lower, ≤ 0.5
- U13C A15C G48A — lower, ≤ 0.5
- U13G G56A — higher, 1.06
- U13A C46U G67C — lower, 0.53
- U13G U35G A40G G58C A65U — lower, ≤ 0.5
- U13C G23A — higher, 0.759
- U13G C49G — higher, 0.823
- U13A G38A C49G G50C A70G — lower, ≤ 0.5
